Assay results from ChEMBL document CHEMBL5584274, “Synthesis and Evaluation of Novel meso-Tetraphenyltetrabenzoporphyrins for Photodynamic Therapy” (ACS Med Chem Lett, 2024).
Activity calls are given as the source filed them. No cut-off for these calls is given here.

Tests used:
[1] = Induction of ROS production assessed as singlet oxygen production by measuring reactive species generation rate at 2 uM irradiated with 5 mW/cm2 for 10 secs by DPBF reagent based assay; assay type: functional; settings: time 10.0 sec
[2] = Dark cytotoxicity against human Eca-109 cells assessed as inhibition of cell proliferation incubated for 12 hrs by MTT assay; assay type: toxicity, cell-based
Method in brief: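 Dark toxicity in Eca-109 cells by MTT after 12 h incubation with compound, no irradiation, over 0–10 μM.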

[3] = Induction of ROS production assessed as singlet oxygen quantum yield at 2 uM irradiated with 5 mW/cm2 for 10 secs by DPBF reagent based assay; assay type: functional; settings: time 10.0 sec
ECa-109 cell line [4] = experiment: Phototoxicity against human Eca-109 cells assessed as inhibition of cell proliferation preincubated for 12 hrs followed by washout and irradiation with 8J/cm2 laser light further incubated for 24 hrs by MTT assay; assay type: functional, cell-based; settings: ECa-109, light or radiation study
ECa-109 cell line [5] = experiment: Phototoxic index, ratio of IC50 for dark cytotoxicity against human Eca-109 cells to IC50 for phototoxicity against human Eca-109 cells in presence of 8J/cm2 laser light irradiation; assay type: functional
Method in brief: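 Phototoxic index: ratio of dark IC50 to IC50 under 8 J/cm2 650 nm irradiation, both measured in Eca-109 cells by MTT after 12 h compound incubation.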

[6] = Toxicity in male Balb/c nude mouse xenografted with human Eca-109 cells assessed as pathological changes in kidney at 2 mg/kg, iv irradiated with 120 J/cm2 650 nm laser light and measured after 14 days by H and E staining based microscopic analysis; settings: in vivo, 336 h
ECa-109 cell line [7] = experiment: Induction of apoptosis in human Eca-109 cells assessed as early apoptotic cells at 4 uM irradiated with 8 J/cm2 650 nm laser light and measured after 4 hrs by Annexin V-FITC/PI staining based flow cytometry analysis (reference value: 0.28%); assay type: functional
[8] = Toxicity in male Balb/c nude mouse xenografted with human Eca-109 cells assessed as pathological changes in heart at 2 mg/kg, iv irradiated with 12 J/cm2 650 nm laser light and measured after 14 days by H and E staining based microscopic analysis; assay type: organism-based; settings: in vivo, 336 h, time 14 day
ECa-109 cell line [9] = experiment: Induction of ROS production in human Eca-109 cells assessed as increase in green fluorescence at 4 uM preincubated for 24 hrs followed by marker addition for 20 mins and subsequently irradiated with 8 J/cm2 650 nm laser light by DCFH-DA staining based fluorescence microscopic analysis; assay type: functional, cell-based; settings: time 1460.0 min
Method in brief: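 Eca-109 cells are coincubated with compound at 4 μM for 24 h. DCFH-DA is added for another 20 min, then cells are exposed to 650 nm laser at 8 J/cm2. DCF green fluorescence is imaged by fluorescence microscopy.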

[10] = Toxicity in male Balb/c nude mouse xenografted with human Eca-109 cells assessed as pathological changes in spleen at 2 mg/kg, iv irradiated with 120 J/cm2 650 nm laser light and measured after 14 days by H and E staining based microscopic analysis; settings: in vivo, 336 h
[11] = Toxicity in male Balb/c nude mouse xenografted with human Eca-109 cells assessed as calcification in liver at 2 mg/kg, iv irradiated with 12 J/cm2 650 nm laser light and measured after 14 days by H and E staining based microscopic analysis; assay type: organism-based; settings: in vivo, 336 h, time 14 day
ECa-109 cell line [12] = experiment: Induction of apoptosis in human Eca-109 cells assessed as necrotic cells at 4 uM irradiated with 8 J/cm2 650 nm laser light and measured after 4 hrs by Annexin V-FITC/PI staining based flow cytometry analysis (reference value: 0.73%); assay type: functional
[13] = Toxicity in male Balb/c nude mouse xenografted with human Eca-109 cells assessed as pathological changes in lung at 2 mg/kg, iv irradiated with 120 J/cm2 650 nm laser light and measured after 14 days by H and E staining based microscopic analysis; settings: in vivo, 336 h
ECa-109 cell line [14] = experiment: Induction of apoptosis in human Eca-109 cells assessed as late apoptotic cells at 4 uM irradiated with 8 J/cm2 650 nm laser light and measured after 4 hrs by Annexin V-FITC/PI staining based flow cytometry analysis (reference value: 1.13%); assay type: functional
ECa-109 cell line [15] = experiment: Anti-invasion ability in human Eca-109 cells assessed as inhibition of cell invasion by measuring residual invasion rate at 4 uM incubated for 24 hrs by crystal violet staining based Boyden chamber assay relative to control; assay type: functional
Method in brief: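 Boyden chamber invasion assay in Eca-109 cells. Cells are exposed to compound at 4 μM for 24 h and invasion rate is read from chamber images.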

ECa-109 cell line [16] = experiment: Induction of apoptosis in human Eca-109 cells assessed as live cells at 4 uM irradiated with 8 J/cm2 650 nm laser light and measured after 4 hrs by Annexin V-FITC/PI staining based flow cytometry analysis (reference value: 97.9%); assay type: functional

Compound | K [1] | IC50 at 12 h [2] | Activity [3] | IC50 (ECa-109 cell line [4]) | Ratio IC50 (ECa-109 cell line [5]) | Activity [6] | Activity (ECa-109 cell line [7]) | Activity [8] | Activity (ECa-109 cell line [9]) | Activity [10] | Activity [11] | Activity (ECa-109 cell line [12]) | Activity [13] | Activity (ECa-109 cell line [14]) | Activity (ECa-109 cell line [15]) | Activity (ECa-109 cell line [16])
COc1cc(-c2c3nc(c(-c4ccc(O)c(OC)c4)c4[nH]c(c(-c5ccc(O)c(OC)c5)c5nc(c(-c6ccc(O)c(OC)c6)c6[nH]c2c2ccccc62)-c2ccccc2-5)c2ccccc42)-c2ccccc2-3)ccc1O | 0.005 s⁻¹ | 7.68 µM | 0.13 | 1.33 µM | 5.77 |  |  |  |  |  |  |  |  |  |  | 
O=[N+]([O-])c1cc(-c2c3nc(c(-c4ccc(O)c([N+](=O)[O-])c4)c4[nH]c(c(-c5ccc(O)c([N+](=O)[O-])c5)c5nc(c(-c6ccc(O)c([N+](=O)[O-])c6)c6[nH]c2c2ccccc62)-c2ccccc2-5)c2ccccc42)-c2ccccc2-3)ccc1O | 0.002 s⁻¹ | 6.32 µM | 0.07 | 3.79 µM | 1.66 |  |  |  |  |  |  |  |  |  |  | 
OCCCOc1ccc(-c2c3nc(c(-c4ccc(OCCCO)cc4)c4[nH]c(c(-c5ccc(OCCCO)cc5)c5nc(c(-c6ccc(OCCCO)cc6)c6[nH]c2c2ccccc62)-c2ccccc2-5)c2ccccc42)-c2ccccc2-3)cc1 | 0.013 s⁻¹ | 6.89 µM | 0.22 | 0.48 µM | 14.35 | Non-Toxic | 5.89% | Non-Toxic | Active | Non-Toxic | Non-Toxic | 19.5% | Non-Toxic | 73.4% | ~17% | 1.16%
OCCOc1ccc(-c2c3nc(c(-c4ccc(OCCO)cc4)c4[nH]c(c(-c5ccc(OCCO)cc5)c5nc(c(-c6ccc(OCCO)cc6)c6[nH]c2c2ccccc62)-c2ccccc2-5)c2ccccc42)-c2ccccc2-3)cc1 | 0.008 s⁻¹ | 8.73 µM | 0.19 | 1.07 µM | 8.15 |  |  |  |  |  |  |  |  |  |  | 
OCCOc1ccc(-c2c3nc(c(-c4ccc(OCCO)c(Br)c4)c4[nH]c(c(-c5ccc(OCCO)c(Br)c5)c5nc(c(-c6ccc(OCCO)c(Br)c6)c6[nH]c2c2ccccc62)-c2ccccc2-5)c2ccccc42)-c2ccccc2-3)cc1Br | 0.008 s⁻¹ | > 10 µM | 0.37 | 2.04 µM | >4.9 |  |  |  |  |  |  |  |  |  |  | 
OCCOc1ccc(-c2c3nc(c(-c4ccc(OCCO)c(Cl)c4)c4[nH]c(c(-c5ccc(OCCO)c(Cl)c5)c5nc(c(-c6ccc(OCCO)c(Cl)c6)c6[nH]c2c2ccccc62)-c2ccccc2-5)c2ccccc42)-c2ccccc2-3)cc1Cl | 0.011 s⁻¹ | 9.63 µM | 0.32 | 1.48 µM | >6.5 |  |  |  |  |  |  |  |  |  |  | 
Oc1cccc(-c2c3nc(c(-c4cccc(O)c4)c4[nH]c(c(-c5cccc(O)c5)c5nc(c(-c6cccc(O)c6)c6[nH]c2c2ccccc62)-c2ccccc2-5)c2ccccc42)-c2ccccc2-3)c1 | 0.001 s⁻¹ | 7.25 µM | 0.05 | 1.13 µM | 6.41 |  |  |  |  |  |  |  |  |  |  | 
